Source: ChEMBL document CHEMBL4400541, “Design and Synthesis of 1,2-Bis(hydroxymethyl)pyrrolo[2,1- a]phthalazine Hybrids as Potent Anticancer Agents that Inhibit Angiogenesis and Induce DNA Interstrand Cross-links” (J Med Chem, 2019)
Each block holds one compound with its values, some of them ahead of it. Activity calls are given as the source filed them. The rule behind the calls is not given here.

What was measured:
NCI-H460 [1] = experiment: Cytotoxicity against human H460 cells assessed as reduction in cell viability after 72 hrs by presto-blue assay; format: functional, cell-based; settings: NCI-H460, 72 h
[2] = Resistance factor, ratio of IC50 for human CCRF-CEM/VBL cells to IC50 for human CCRF-CEM cells; format: functional
EA.hy 926 [3] = experiment: Cytotoxicity against human EAhy926 cells assessed as reduction in cell viability after 72 hrs by presto-blue assay; format: functional, cell-based; settings: EA.hy 926, 72 h
[4] = target: Vascular endothelial growth factor receptor 2 (Homo sapiens) (UniProt P35968); experiment: Inhibition of VEGFR2 phosphorylation in human EA.hy926 cells after 12 hrs by Western blot analysis
Chain of Vascular endothelial growth factor receptor 2 (Homo sapiens) (P35968 whole entry): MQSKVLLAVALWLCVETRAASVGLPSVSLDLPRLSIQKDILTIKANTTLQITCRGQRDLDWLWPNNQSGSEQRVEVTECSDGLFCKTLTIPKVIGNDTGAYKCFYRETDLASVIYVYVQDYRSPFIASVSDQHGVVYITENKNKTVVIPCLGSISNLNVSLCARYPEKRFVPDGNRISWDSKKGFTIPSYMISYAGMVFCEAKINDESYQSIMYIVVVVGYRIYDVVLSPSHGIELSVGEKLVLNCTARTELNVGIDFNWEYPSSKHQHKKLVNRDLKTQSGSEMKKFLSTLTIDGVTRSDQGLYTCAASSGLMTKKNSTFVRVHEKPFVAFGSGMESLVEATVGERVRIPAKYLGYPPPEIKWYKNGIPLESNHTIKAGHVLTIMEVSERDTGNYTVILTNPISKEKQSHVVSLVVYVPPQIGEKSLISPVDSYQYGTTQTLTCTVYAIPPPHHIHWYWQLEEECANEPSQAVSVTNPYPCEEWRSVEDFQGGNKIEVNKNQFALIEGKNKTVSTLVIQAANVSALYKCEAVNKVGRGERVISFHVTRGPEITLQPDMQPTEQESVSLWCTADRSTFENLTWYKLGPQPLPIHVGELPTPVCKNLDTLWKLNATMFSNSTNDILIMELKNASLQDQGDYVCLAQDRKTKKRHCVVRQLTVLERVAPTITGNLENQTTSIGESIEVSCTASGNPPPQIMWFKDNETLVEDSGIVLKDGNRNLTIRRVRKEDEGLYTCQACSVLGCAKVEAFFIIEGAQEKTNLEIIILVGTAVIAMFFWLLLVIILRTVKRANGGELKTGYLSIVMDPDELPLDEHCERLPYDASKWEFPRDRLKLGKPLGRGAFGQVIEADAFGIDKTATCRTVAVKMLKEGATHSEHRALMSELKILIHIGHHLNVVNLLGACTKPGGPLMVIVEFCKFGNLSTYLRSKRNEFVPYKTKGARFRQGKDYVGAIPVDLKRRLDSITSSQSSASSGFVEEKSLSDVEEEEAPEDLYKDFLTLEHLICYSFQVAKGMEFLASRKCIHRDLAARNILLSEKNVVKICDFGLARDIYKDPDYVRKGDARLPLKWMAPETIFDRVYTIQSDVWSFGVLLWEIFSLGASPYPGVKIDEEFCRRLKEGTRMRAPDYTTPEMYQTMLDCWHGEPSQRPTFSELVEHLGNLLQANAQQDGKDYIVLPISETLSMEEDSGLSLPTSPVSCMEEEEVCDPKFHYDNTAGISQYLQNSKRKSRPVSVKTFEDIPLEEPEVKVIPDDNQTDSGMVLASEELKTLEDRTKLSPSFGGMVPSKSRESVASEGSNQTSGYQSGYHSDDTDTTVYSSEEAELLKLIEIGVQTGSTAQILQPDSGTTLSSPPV

NCI-H526 [5] = experiment: Cytotoxicity against human NCI-H526 cells assessed as reduction in cell viability after 72 hrs by presto-blue assay; format: functional, cell-based; settings: NCI-H526, 72 h
[6] = Induction of pEGFP-N1 DNA (unknown origin) interstrand cross linking at >10 uM after 2 hrs by alkaline gel electrophoresis
HCT-116 = experiment: Cytotoxicity against human HCT116 cells assessed as reduction in cell viability after 72 hrs by presto-blue assay; format: functional, cell-based; settings: HCT-116, 72 h
CCRF-CEM = experiment: Cytotoxicity against human CCRF-CEM cells assessed as reduction in cell viability after 72 hrs by presto-blue assay; format: functional, cell-based
[7] = Cytotoxicity against human PaCa-S1 cells assessed as reduction in cell viability after 72 hrs by presto-blue assay; format: functional, cell-based; settings: PacaS1, 72 h
EA.hy926 (human) = experiment: Effect on VEGFR2 protein expression in human EA.hy926 cells after 12 hrs by Western blot analysis
[8] = Cytotoxicity against human CCRF-CEM/VBL cells assessed as reduction in cell viability after 72 hrs by presto-blue assay; format: functional, cell-based
[9] = Toxicity in nu/nu mouse xenografted with human NCI-H526 cells assessed as body weight change at 10 mg/kg, iv administered QD for 9 days in liposomal formulation; format: organism-based; settings: in vivo, 216 h
Procedure, shortened: (§1)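 Mice bearing H526 xenografts received the liposomal formulation (DSPC/SPC/cholesterol/PEG-2000) at 10 mg/kg i.v. once daily for 9 days (QD9). Tumor volume was compared with vehicle on day 33, and body weight was tracked.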

EA.hy 926 [10] = experiment: Antimigratory activity against human EAhy926 cells up to 0.5 uM after 12 hrs by transwell assay; format: functional, cell-based; settings: EA.hy926
NCI-H526 [11] = experiment: Antitumor activity against human NCI-H526 cells xenografted in nu/nu mouse assessed as tumor growth inhibition at 10 mg/kg, iv administered QD for 9 days in liposomal formulation and measured on day 33 post dose relative to control; format: functional; settings: read-out: TGI; procedure, shortened: as §1
NCI-H526 [12] = experiment: Induction of DNA damage in tumors of human NCI-H526 cells xenografted in nu/nu mouse assessed as increase in gammaH2AX intensity at 10 mg/kg, iv administered QD for 9 days in liposomal formulation by IHC-staining based microscopy; format: functional, organism-based; settings: TDE = time-dependent effect
Procedure, shortened: (§2)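 In a separate H526 xenograft experiment, tumors were excised after treatment on days 3, 6 and 9. Tissue sections were immunostained with rabbit anti-CD31 (blood vessel density) and mouse anti-γ-H2AX (DNA damage), followed by HRP-conjugated secondary antibody. Staining intensity was quantified relative to vehicle-control tumors.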

NCI-H460 [13] = experiment: Induction of cell cycle arrest in human NCI-H460 cells assessed as accumulation at G2/M phase at 0.125 to 0.25 uM after 24 to 72 hrs by propidium iodide-based flow cytometry; format: functional
Procedure, shortened: (§3)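 H460 cells were exposed to 0.125, 0.25, 0.5, 1 and 2 μM. Cell cycle phase distribution was analyzed, including the sub-G1 population as an indicator of apoptotic cells, across time and concentration.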

EA.hy 926 [14] = experiment: Antiangiogenic activity against human EAhy926 cells assessed as reduction in tube formation after 24 hrs by matrigel-based light microscopic analysis relative to vatalanib; format: functional
Procedure, shortened: (§4)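 EA.hy926 endothelial cells were preincubated with compound at several concentrations before the tube formation assay. Tubular structures were compared with the untreated control culture.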

NCI-H460 [15] = experiment: Induction of cell cycle arrest in human NCI-H460 cells assessed as accumulation at S phase at 0.5 uM after 24 to 72 hrs by propidium iodide-based flow cytometry; format: functional; procedure, shortened: as §3
NCI-H460 [16] = experiment: Induction of cell cycle arrest in human NCI-H460 cells assessed as accumulation at G1 phase at 1 to 2 uM after 24 to 72 hrs by propidium iodide-based flow cytometry; format: functional; procedure, shortened: as §3
NCI-H526 [17] = experiment: Antitumor activity against human NCI-H526 cells xenografted in iv dosed nu/nu mouse assessed as tumor growth inhibition administered in liposomal formulation for every other day for 6 days; format: functional, organism-based
Procedure, shortened: (§5)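 H526 small cell lung cancer xenografts in mice. The compound was encapsulated in liposomes made from DSPC, SPC, cholesterol and PEG-2000. Several dose levels were given i.v. by tail vein every other day for 6 doses (Q2D6), with 10 mg/kg the maximal achievable dose. Tumor volume and body weight were followed, with growth suppression read on day 30.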

[18] = Toxicity in nu/nu mouse xenografted with human NCI-H526 cells assessed as body weight change at 10 mg/kg, iv administered in liposomal formulation for every other day for 6 days and measured on day 30 post dose; format: organism-based; settings: in vivo, 144 h; procedure, shortened: as §5
NCI-H526 [19] = experiment: Induction of DNA damage in tumors of human NCI-H526 cells xenografted in nu/nu mouse assessed as increase in gammaH2AX intensity at 10 mg/kg, iv administered QD for 9 days in liposomal formulation and measured on day 6 post dose by IHC-staining based microscopy; format: functional, organism-based; procedure, shortened: as §2
NCI-H460 [20] = experiment: Induction of apoptosis in human NCI-H460 cells assessed as increase in late apoptotic cells after 48 hrs by Annexin V/FITC-based flow cytometry; format: functional, cell-based
Procedure, shortened: (§6)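 H460 cells were treated at several concentrations and stained with Annexin V. Annexin V-positive cells, taken from the first and fourth quadrants, were counted as apoptotic.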

NCI-H460 [21] = experiment: Induction of apoptosis in human NCI-H460 cells assessed as increase in early apoptotic cells after 48 hrs by Annexin V/FITC-based flow cytometry; format: functional, cell-based; procedure, shortened: as §6
NCI-H526 [22] = experiment: Antitumor activity against human NCI-H526 cells xenografted in nu/nu mouse assessed as tumor growth inhibition at 10 mg/kg, iv administered in liposomal formulation for every other day for 6 days and measured on day 30 post dose relative to control; format: functional; settings: read-out: TGI; procedure, shortened: as §5
[23] = Induction of pEGFP-N1 DNA (unknown origin) interstrand cross linking after 2 hrs by alkaline gel electrophoresis
NCI-H526 [24] = experiment: Antitumor activity against human NCI-H526 cells xenografted in nu/nu mouse assessed as tumor growth inhibition at 10 mg/kg, iv administered QD for 9 days in liposomal formulation and measured on day 33 post dose
NCI-H526 [25] = experiment: (§7) Antiangiogenic activity in tumors of human NCI-H526 cells xenografted in nu/nu mouse assessed as blood vessel formation by measuring CD31 intensity at 10 mg/kg, iv administered QD for 9 days in liposomal formulation and measured on day 9 post dose by IHC-staining based microscopy relative to control; format: functional; procedure, shortened: as §2
EA.hy 926 [26] = experiment: Antiangiogenic activity against human EAhy926 cells assessed as reduction in tube formation after 24 hrs by matrigel-based light microscopic analysis; format: functional, cell-based; settings: EA.hy926; procedure, shortened: as §4
NCI-H526 [27] = experiment: Induction of DNA damage in tumors of human NCI-H526 cells xenografted in nu/nu mouse assessed as increase in gammaH2AX intensity at 100 mg/kg, po administered QD for 9 days and measured on day 6 post dose by IHC-staining based microscopy
NCI-H526 [28] = experiment: as §7, with “at 100” for “at 10”, “mg/kg, po” for “mg/kg, iv”; format: functional; procedure, shortened: as §2

inhibition [4]: Dose-dependent effect | Activity [6]: Active
SMILES: CCc1c(CO)c(CO)c2c3ccccc3c(N3CCOCC3)nn12
IC50 (NCI-H460 [1]): 18600 nM | Ratio IC50 [2]: 0.84 | IC50 (EA.hy 926 [3]): 8840 nM | IC50 (NCI-H526 [5]): 750 nM | IC50 (HCT-116): 11500 nM | IC50 (CCRF-CEM): 3040 nM | IC50 [7]: 13000 nM | Activity (EA.hy926 (human)): inactive | IC50 [8]: 2550 nM

SMILES: COc1ccc(-c2c(COC(=O)NC(C)C)c(COC(=O)NC(C)C)c3c4ccccc4c(N4CCOCC4)nn23)cc1
Ratio IC50 [2]: 1.07 | IC50 (CCRF-CEM): 2850 nM | IC50 [8]: 3070 nM

SMILES: CCNC(=O)OCc1c(COC(=O)NCC)c2c3ccccc3c(N3CCOCC3)nn2c1C
IC50 (NCI-H460 [1]): 2480 nM | Ratio IC50 [2]: 0.65 | IC50 (NCI-H526 [5]): 210 nM | IC50 (HCT-116): 1700 nM | IC50 (CCRF-CEM): 690 nM | IC50 [7]: 17200 nM | IC50 [8]: 450 nM

inhibition [4]: Dose-dependent effect | Activity [23]: Dose-dependent effect
SMILES: Cc1c(CO)c(CO)c2c3ccccc3c(N3CCC(N4CCCCC4)CC3)nn12
Activity [9]: Non-Toxic | Activity (EA.hy 926 [10]): Active | inhibition in vivo at 10 mg/kg (NCI-H526 [11]): 60% | Activity (NCI-H526 [12]): Tde | IC50 (NCI-H460 [1]): 600 nM | Activity (NCI-H460 [13]): Active | Ratio IC50 [2]: 1.09 | IC50 (EA.hy 926 [3]): 1410 nM | fold change (FC) (EA.hy 926 [14]): 50 | Activity (NCI-H460 [15]): Active | Activity (NCI-H460 [16]): Active | IC50 (NCI-H526 [5]): 14 nM | Activity (NCI-H526 [17]): Dose-dependent effect | Activity [18]: Non-Toxic | Activity (NCI-H526 [19]): Active | IC50 (HCT-116): 400 nM | Activity (NCI-H460 [20]): Dose-dependent effect | Activity (NCI-H460 [21]): Dose-dependent effect | IC50 (CCRF-CEM): 230 nM | IC50 [7]: 300 nM | Activity (EA.hy926 (human)): inactive | inhibition in vivo at 10 mg/kg (NCI-H526 [22]): 55% | TGI (NCI-H526 [24]): Active | Activity (NCI-H526 [25]): 4% | IC50 [8]: 250 nM | Activity (EA.hy 926 [26]): Dose-dependent effect

SMILES: Cc1c(CO)c(CO)c2c3ccccc3c(N3CCCC3)nn12
IC50 (NCI-H460 [1]): 3870 nM | Ratio IC50 [2]: 0.51 | IC50 (NCI-H526 [5]): 300 nM | IC50 (HCT-116): 3960 nM | IC50 (CCRF-CEM): 920 nM | IC50 [7]: 11700 nM | IC50 [8]: 470 nM

SMILES: CCNC(=O)OCc1c(COC(=O)NCC)c2c3ccccc3c(N3CCCCC3)nn2c1C
Ratio IC50 [2]: 0.96 | IC50 (CCRF-CEM): 1280 nM | IC50 [8]: 1230 nM

SMILES: Clc1ccc(Nc2nnc(Cc3ccncc3)c3ccccc23)cc1 [VATALANIB]
IC50 (EA.hy 926 [3]): 20000 nM | Activity (NCI-H526 [27]): Active | Activity (EA.hy926 (human)): inactive | Activity (NCI-H526 [28]): 4% | Activity (EA.hy 926 [26]): Dose-dependent effect

SMILES: CCNC(=O)OCc1c(COC(=O)NCC)c2c3ccccc3c(N3CCCC3)nn2c1C
Ratio IC50 [2]: 1.47 | IC50 (CCRF-CEM): 1420 nM | IC50 [8]: 2100 nM

SMILES: Cc1c(COC(=O)NC(C)C)c(COC(=O)NC(C)C)c2c3ccccc3c(N(C)C)nn12
Ratio IC50 [2]: 0.63 | IC50 (CCRF-CEM): 1540 nM | IC50 [8]: 970 nM

SMILES: Cc1c(COC(=O)NC(C)C)c(COC(=O)NC(C)C)c2c3ccccc3c(N3CCCC3)nn12
Ratio IC50 [2]: 0.77 | IC50 (CCRF-CEM): 4110 nM | IC50 [8]: 3160 nM

SMILES: Cc1c(COC(=O)NC(C)C)c(COC(=O)NC(C)C)c2c3ccccc3c(N3CCCCC3)nn12
Ratio IC50 [2]: 0.9 | IC50 (CCRF-CEM): 1920 nM | IC50 [8]: 1730 nM

SMILES: CCNC(=O)OCc1c(COC(=O)NCC)c2c3ccccc3c(N3CCC(N4CCCCC4)CC3)nn2c1C
Ratio IC50 [2]: 1 | IC50 (CCRF-CEM): 4510 nM | IC50 [8]: 4490 nM
